Screening results (PubChem)
Shown is part of a subset that was picked to be rich in hits.
PDI turbidity: inhibitors of human protein disulfide isomerase | P07237 | PDI insulin aggregation turbidity, A650, 90 min | inhibition, % at 10 µM | hit rate 0.052% among 350,000 | AID 588391;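 active means mean inhibition across replicates of 30% or more, whatever share of single replicates reach that level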
ERAP1 inh: ERAP1 (human) enzyme inhibition; Q9NZ08; recombinant ERAP1, Leu-AMC fluorescence, 60 min; inhibition, % at 10.7 µM; hit rate 0.15% among 340,000; AID 652197;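 active means mean replicate inhibition of at least 30%, or all replicates individually reaching that 30% level; inactive means mean below 30% and not every replicate reaching it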
S100A4 MyoIIA: blocks human S100A4 binding to myosin IIA peptide; AID 652163; hit rate 0.14% among 360,000; P26447; inhibition, % at 10.7 µM; S100A4/TAMRA-MyoIIA peptide fluorescence polarization;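 active means mean inhibition of at least 70% across replicates, with every replicate also reaching that level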
Target sequence (P26447 whole entry, looked up): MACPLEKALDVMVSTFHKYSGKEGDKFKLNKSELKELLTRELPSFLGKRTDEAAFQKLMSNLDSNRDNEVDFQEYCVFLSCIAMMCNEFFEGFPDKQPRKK
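Test system: S100A4 monomer protein; Medium: HEPES pH 7.2 with CaCl2, KCl, NaCl, DTT, Triton; Probe or stimulus: TAMRA-labelled myosin IIA heavy-chain peptide probe, 5 nM; Doses: one dose per compound; Times: polarization read 5 min after assay mix addition, stable 5–60 min; Benchmarks: neutral control DMSO, positive control TFP.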
FGF22 binding: shifts melting point of recombinant human FGF22 | activity (Tm shift, normalised), % at 9.99 µM | recombinant FGF22 thermal shift, SYPRO orange fluorescence; percent of sucrose octasulfate shift, DMSO zero | Q9HCT0 | hit rate 1.5% among 340,000;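 active means mean Tm shift, scaled 0 neutral to 100 positive control, at about 1.3% or above, every replicate too, limit read from the data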
Target sequence (Q9HCT0 whole entry, looked up): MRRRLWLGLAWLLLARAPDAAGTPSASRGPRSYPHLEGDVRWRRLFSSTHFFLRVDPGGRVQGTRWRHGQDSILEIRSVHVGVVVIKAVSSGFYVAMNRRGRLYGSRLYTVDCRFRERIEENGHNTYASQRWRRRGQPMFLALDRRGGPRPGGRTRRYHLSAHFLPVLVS
ERp5 block: inhibitors of human ERp5; Q15084; inhibition, % at 9.99 µM; AID 651711; ERp5 insulin aggregation, absorbance 650 nm, 90 min; hit rate 0.05% among 350,000;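 active means mean replicate inhibition above about 25%, with every replicate also reaching it, limit read from the data, passing the limit was not always enough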
Hits are given with their value; n = inactive; x = no result given.

SMILES | PDI turbidity | ERAP1 inh | S100A4 MyoIIA | FGF22 binding | ERp5 block
CS(=O)(=O)N1CCN=C1SCc1ccc(Br)cc1 | n | n | n | n | n
Cc1ccc(S(=O)(=O)N2CCOCC2)cc1-c1n[nH]c(=S)n1-c1ccccc1 | n | 46.0 | n | n | n
CC(=O)c1ccc(C(=O)N(CCN(C)C)c2nc3c(Cl)cccc3s2)cc1 | n | n | n | n | n
CCOC(=O)C1CCN(c2cc(C)nc3ccc(OC)cc23)CC1 | n | n | n | n | n
COc1ccc(OC2C(=O)N(c3ccc(C)c(C)c3)C2c2ccc(OC)c(OC)c2)cc1 (configuration not stated) | n | n | n | 43.5 | n
C[C@@H]1CN([C@@H](C)CO)S(=O)(=O)c2ccc(-c3ccccc3)cc2O[C@H]1CN(C)Cc1cccc(F)c1 | x | n | 143 | n | n
CCC(=O)Nc1ccc2c(c1)C(=O)N(C)C[C@H](OC)[C@@H](C)CN(Cc1ccccc1C(=O)O)[C@@H](C)CO2 | x | n | n | n | n
Cn1cc(C=O)c2ccccc21 | n | n | n | n | n
CCOc1ccc(C(=O)n2cnnc2N)cc1 | n | n | n | n | n
Cc1ccc(NC(=O)c2nnn(-c3cccc(C(F)(F)F)c3)c2N)cc1 | n | n | n | 53.3 | n
CCCc1cn(CC[C@@H]2CC[C@H](NC(=O)C3CCCC3)[C@@H](CO)O2)nn1 | x | n | n | n | n
COc1ccccc1C(=O)NC(=O)CSc1nncn1C | n | n | n | n | n
CC(C)N(C(=O)[C@H]1C[C@H](CC(=O)NCc2cccc(C(F)(F)F)c2)C(=O)N2CCc3c([nH]c4cc(CCC(=O)N(C)C)ccc34)[C@]12C)C(C)C | n | n | n | n | n
COc1ccc(S(=O)(=O)NCC2CCCN(Cc3cccc(C(C)=O)c3)C2)cc1 (configuration not stated) | n | n | 87.3 | n | n
COCc1ccc(C(=O)NC(C)c2cnn(-c3ccccc3C)c2C)o1 (configuration not stated) | n | x | n | n | n
Cc1ccc(C)c(SCC(=O)NC(=O)NCc2ccccc2)c1 | n | x | x | x | x
Cc1cccc(-c2ccc([C@@H]3[C@@H](CO)N4CCCCN(CCC(F)(F)F)C[C@@H]34)cc2)c1 | x | n | n | n | n
O=C(NCCc1nc2ccccc2[nH]1)C1CCC(=O)N(CCc2cccc(F)c2)C1 (configuration not stated) | n | n | n | n | n
CC(C)CC(=O)Nc1cccc(C(C)O)c1 (configuration not stated) | x | n | n | 43 | n
C/C=C/c1ccc2c(c1)O[C@@H](CN(C)Cc1cccnc1)[C@@H](C)CN([C@H](C)CO)S2(=O)=O | x | n | n | n | n
CC(C)(C)OC(=O)N1CCC(NC(=O)c2[nH]cnc2C(=O)Nc2ccccc2)CC1 | n | n | n | n | n
COC(=O)c1sccc1NC(=O)C1CC2CCC1C2 (configuration not stated) | n | x | x | x | x
O=C(c1ccccc1)c1sc(N2CCOCC2)nc1-c1ccccc1 | n | n | n | 44.0 | n
O=C(C[C@@H]1CC[C@@H](NC(=O)NC2CCCC2)[C@H](CO)O1)NCc1ccc(F)cc1 | x | n | 120 | n | n
CN(c1ccccc1)S(=O)(=O)c1cccc(NC(=O)CSc2nccc(=O)[nH]2)c1 | n | n | n | 43 | n
SMILES | PDI turbidity | ERAP1 inh | S100A4 MyoIIA | FGF22 binding | ERp5 block
C=CCNC(=O)COC(=O)c1cc(S(=O)(=O)N2CCCCC2)ccc1Cl | n | n | n | 43 | n
COc1ccc2cc(-c3[nH]ncc3CN3CCCN(c4ccccc4)CC3)ccc2c1 | n | n | n | 44 | n
COc1ccccc1OCc1cc(C(=O)N2CCCC(OCc3cccnc3)C2)no1 (configuration not stated) | n | n | n | n | n
Cc1nnc(N(C)C(=O)Cc2ccc3c(c2)OCO3)s1 | n | x | x | x | x
CNC(=S)N1N=C(c2ccc(C)cc2)CC1c1ccc(OC)cc1 (configuration not stated) | n | x | x | x | x
Cc1nn(-c2cccc(C(=O)O)c2)c(C)c1Oc1ccccc1O | n | x | x | x | x
CC(C)[C@H](NC(=O)c1ccco1)C(=O)OCC(=O)Nc1ccc(F)cc1 | n | n | n | n | n
COC(=O)Cc1c(C)c2ccc(O)c(CNCc3ccc(OC)c(OC)c3)c2oc1=O | n | 97 | n | n | n
O=C(O)CN1CCN(CC(=O)O)CCN(CC(=O)O)CCN(CC(=O)O)CC1 | n | n | n | n | n
C[C@@H]1CN([C@@H](C)CO)C(=O)c2cc(NC(=O)Nc3cccc4ccccc34)ccc2O[C@@H]1CN(C)Cc1ccncc1 | x | n | n | n | n
